Reference: ChEMBL document CHEMBL4325826, “Identification of a Selective, Non-Prostanoid EP2 Receptor Agonist for the Treatment of Glaucoma: Omidenepag and its Prodrug Omidenepag Isopropyl” (J Med Chem, 2018)
Calls of active or inactive are those of the source. No cut-off for these calls is given here.

Key:
[1] = target: T1, Prostaglandin E2 receptor EP2 subtype (Homo sapiens, UniProt P43116); assay: Displacement of [3H]prostaglandin E2 from human EP2 receptor expressed in HEK293 cell membranes after 60 mins by liquid scintillation counting
[2] = target: T1, Prostaglandin E2 receptor EP2 subtype; assay: Agonist activity at recombinant human EP2 receptor expressed in HEK293 cells assessed as induction of cAMP accumulation after 30 mins; assay type: functional, cell-based
How it was run: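 HEK293 cells stably expressing h-EP2 grown in MEM with 10% FBS, seeded at 2 × 10^4 cells/well. Next day switched to serum-free MEM with 500 µM IBMX (final) for 30 min at 37 °C, then test compound in DMSO added for 30 min at 37 °C. Cells lysed, cAMP quantified by EIA or HTRF kit.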

[3] = target: T2, Prostaglandin E2 receptor EP1 subtype (Homo sapiens, UniProt P34995); assay: Displacement of [3H]prostaglandin E2 from recombinant human full length EP1 receptor expressed in Chem-1 cell membranes after 60 mins by liquid scintillation counting
T2 sequence (P34995 whole entry): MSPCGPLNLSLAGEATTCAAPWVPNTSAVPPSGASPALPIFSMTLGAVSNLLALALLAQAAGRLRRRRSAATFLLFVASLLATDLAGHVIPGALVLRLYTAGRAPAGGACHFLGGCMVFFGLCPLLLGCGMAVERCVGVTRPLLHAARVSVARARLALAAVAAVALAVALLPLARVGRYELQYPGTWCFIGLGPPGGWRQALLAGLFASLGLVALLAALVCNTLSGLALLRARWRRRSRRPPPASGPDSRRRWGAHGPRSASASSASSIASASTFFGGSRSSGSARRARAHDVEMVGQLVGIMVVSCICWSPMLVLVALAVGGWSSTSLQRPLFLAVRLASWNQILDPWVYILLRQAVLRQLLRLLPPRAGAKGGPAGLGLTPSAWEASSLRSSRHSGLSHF

[4] = target: T3, Prostaglandin E2 receptor EP3 subtype (Homo sapiens, UniProt P43115); assay: Displacement of [3H]prostaglandin E2 from recombinant human full length EP3 receptor expressed in Chem-1 cell membranes after 60 mins by liquid scintillation counting
T3 sequence (P43115 whole entry): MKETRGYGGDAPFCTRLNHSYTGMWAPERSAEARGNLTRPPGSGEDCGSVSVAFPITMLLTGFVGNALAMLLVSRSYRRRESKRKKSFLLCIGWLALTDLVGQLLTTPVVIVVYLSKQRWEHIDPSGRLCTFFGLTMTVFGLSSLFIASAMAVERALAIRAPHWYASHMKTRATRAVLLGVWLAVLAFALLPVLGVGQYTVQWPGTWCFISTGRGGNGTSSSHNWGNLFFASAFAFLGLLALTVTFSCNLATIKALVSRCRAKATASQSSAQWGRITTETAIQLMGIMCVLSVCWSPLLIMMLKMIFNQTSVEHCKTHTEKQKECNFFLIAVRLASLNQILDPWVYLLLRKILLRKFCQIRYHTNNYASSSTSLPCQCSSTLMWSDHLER

[5] = target: Prostaglandin E2 receptor EP4 subtype (Homo sapiens, UniProt P35408); assay: Displacement of [3H]prostaglandin E2 from recombinant human full length EP4 receptor expressed in Chem-1 cell membranes after 60 mins by liquid scintillation counting
[6] = Apparent permeability of the compound at 100 uM after 5 hrs by PAMPA; assay type: ADME
Cynomolgus monkey [7] = assay: Reduction of intraocular pressure in ocular normotensive cynomolgus monkey administered topically to the eyes once daily at around 5 pm from day 1 to day 14 and measured at […] at day 8 and 15 post dose; assay type: functional, organism-based; details: Macaca fascicularis
Cynomolgus monkey [8] = assay: Reduction of intraocular pressure in ocular normotensive cynomolgus monkey at 0.01% administered topically to the eyes once daily at around 5 pm from day 1 to day 14 and measured at 10 am at day 8 and 15 post dose; details: Macaca fascicularis
[9] = Apparent permeability from apical side at pH 7.4 to basolateral side at pH 7.4 in human Caco2 cells a 10 uM after 30 to 120 mins by HPLC-MS analysis; assay type: ADME, cell-based; details: Caco-2, pH 7.4
[10] = Apparent permeability from apical side at pH 6.5 to basolateral side at pH 7.4 in human Caco2 cells a 10 uM after 30 to 120 mins by HPLC-MS analysis; assay type: ADME, cell-based; details: Caco-2, pH 6.5
[11] = Drug metabolism in human liver microsomes assessed as metabolic rate at 10 uM after 30 mins by HPLC-MS analysis; assay type: ADME, Microsome; details: 0.5 h
Cytochrome P450 3A4 [12] = target: T4, Cytochrome P450 3A4 (Homo sapiens, UniProt P08684); assay: Inhibition of recombinant human CYP3A4 using 7-benzyloxyquinoline fluorescent substrate in presence of NADPH-generating system after 15 mins; assay type: ADME
How it was run: (§1)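 Each recombinant human CYP isoform (3A4, 2D6, 2C9, 2C19, 1A2) tested for inhibition by compound.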

Cytochrome P450 2D6 = Cytochrome P450 2D6 (Homo sapiens, UniProt P10635); assay: Inhibition of recombinant human CYP2D6 using 3-(2-(N,N-diethyl-N-methylammonium)ethyl)-7-methoxy-4-methylcoumariniodide fluorescent substrate in presence of NADPH-generating system after 15 mins; assay type: ADME; how it was run: as §1
Cytochrome P450 2C9 = Cytochrome P450 2C9 (Homo sapiens, UniProt P11712); assay: Inhibition of recombinant human CYP2C9 using 7-methoxy-4-(trifluoromethyl)coumarin fluorescent substrate in presence of NADPH-generating system after 15 mins; assay type: ADME; how it was run: as §1
Cytochrome P450 2C19 = Cytochrome P450 2C19 (Homo sapiens, UniProt P33261); assay: Inhibition of recombinant human CYP2C19 using 3-cyano-7-ethoxycoumarin fluorescent substrate in presence of NADPH-generating system after 15 mins; assay type: ADME; how it was run: as §1
Cytochrome P450 1A2 [13] = target: T5, Cytochrome P450 1A2 (Homo sapiens, UniProt P05177); assay: Inhibition of recombinant human CYP1A2 using 3-cyano-7-ethoxycoumarin fluorescent substrate in presence of NADPH-generating system after 15 mins; assay type: ADME; how it was run: as §1
T5 sequence (P05177 whole entry): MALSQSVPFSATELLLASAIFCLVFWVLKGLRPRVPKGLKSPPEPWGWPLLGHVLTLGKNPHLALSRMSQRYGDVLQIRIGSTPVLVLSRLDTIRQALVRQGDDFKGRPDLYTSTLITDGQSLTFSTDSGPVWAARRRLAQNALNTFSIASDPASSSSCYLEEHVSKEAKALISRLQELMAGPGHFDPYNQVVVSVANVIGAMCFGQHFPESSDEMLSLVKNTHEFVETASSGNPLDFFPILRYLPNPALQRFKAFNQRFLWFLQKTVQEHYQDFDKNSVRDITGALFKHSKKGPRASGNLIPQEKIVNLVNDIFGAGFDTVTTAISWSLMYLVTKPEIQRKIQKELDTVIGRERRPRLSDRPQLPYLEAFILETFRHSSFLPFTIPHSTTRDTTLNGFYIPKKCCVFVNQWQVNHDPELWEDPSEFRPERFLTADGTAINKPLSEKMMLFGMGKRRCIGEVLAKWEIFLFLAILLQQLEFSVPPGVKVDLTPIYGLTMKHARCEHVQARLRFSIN

Cytochrome P450 3A4 [14] = target: T4, Cytochrome P450 3A4; assay: Induction of CYP3A4 in human Fa2N-4 cells up to 100 uM using testosterone as substrate incubated for 24 hrs followed by compound replacement for every 24 hrs during 72 hrs incubation period followed by substrate addition for 4 hrs by LC-MS analysis; assay type: ADME, cell-based
How it was run: (§2)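 Human Fa2N-4 cells exposed to compound to assess CYP3A4 and CYP1A2 induction. Five concentrations, single experiment in triplicate.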

Cytochrome P450 1A2 [15] = target: T5, Cytochrome P450 1A2; assay: Induction of CYP1A2 in human Fa2N-4 cells up to 100 uM using phenacetin as substrate incubated for 24 hrs followed by compound replacement for every 24 hrs during 72 hrs incubation period followed by substrate addition for 4 hrs by LC-MS analysis; assay type: ADME, cell-based; how it was run: as §2
[16] = target: T1, Prostaglandin E2 receptor EP2 subtype; assay: Potency index, ratio of CP-533,536 EC50 to compound EC50 for recombinant human EP2 receptor expressed in HEK293 cells by cAMP accumulation assay; assay type: functional, cell-based
Cynomolgus monkey [17] = assay: Reduction of intraocular pressure in ocular normotensive cynomolgus monkey at 0.3 to 1% administered topically to the eyes once daily at around 5 pm from day 1 to day 14 and measured at 10 am at day 8 and 15 post dose; details: Macaca fascicularis

T1 sequence (P43116 whole entry): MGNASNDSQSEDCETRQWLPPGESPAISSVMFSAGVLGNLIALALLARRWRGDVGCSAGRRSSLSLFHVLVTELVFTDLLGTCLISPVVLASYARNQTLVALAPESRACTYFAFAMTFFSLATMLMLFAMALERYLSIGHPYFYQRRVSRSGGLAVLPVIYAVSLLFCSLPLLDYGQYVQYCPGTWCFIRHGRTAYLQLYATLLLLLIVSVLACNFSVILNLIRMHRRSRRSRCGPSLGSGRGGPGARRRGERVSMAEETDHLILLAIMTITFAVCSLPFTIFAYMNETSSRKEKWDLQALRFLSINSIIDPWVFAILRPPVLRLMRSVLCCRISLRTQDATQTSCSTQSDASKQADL
Chain of Prostaglandin E2 receptor EP4 subtype (P35408 whole entry): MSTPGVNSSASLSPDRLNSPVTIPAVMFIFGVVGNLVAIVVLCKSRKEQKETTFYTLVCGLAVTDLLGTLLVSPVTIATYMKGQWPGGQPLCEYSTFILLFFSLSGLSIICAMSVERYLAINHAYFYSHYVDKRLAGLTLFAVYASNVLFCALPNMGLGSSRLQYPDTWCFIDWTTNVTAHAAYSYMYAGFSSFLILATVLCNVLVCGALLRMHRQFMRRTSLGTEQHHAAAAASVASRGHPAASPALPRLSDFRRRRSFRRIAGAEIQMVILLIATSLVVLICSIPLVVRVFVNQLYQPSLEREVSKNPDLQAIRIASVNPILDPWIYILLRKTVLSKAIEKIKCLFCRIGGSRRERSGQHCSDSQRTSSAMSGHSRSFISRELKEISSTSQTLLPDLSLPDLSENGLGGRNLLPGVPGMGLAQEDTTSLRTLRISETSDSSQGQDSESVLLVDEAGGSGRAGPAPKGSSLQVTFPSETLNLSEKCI
T4 sequence (P08684 whole entry, canonical isoform): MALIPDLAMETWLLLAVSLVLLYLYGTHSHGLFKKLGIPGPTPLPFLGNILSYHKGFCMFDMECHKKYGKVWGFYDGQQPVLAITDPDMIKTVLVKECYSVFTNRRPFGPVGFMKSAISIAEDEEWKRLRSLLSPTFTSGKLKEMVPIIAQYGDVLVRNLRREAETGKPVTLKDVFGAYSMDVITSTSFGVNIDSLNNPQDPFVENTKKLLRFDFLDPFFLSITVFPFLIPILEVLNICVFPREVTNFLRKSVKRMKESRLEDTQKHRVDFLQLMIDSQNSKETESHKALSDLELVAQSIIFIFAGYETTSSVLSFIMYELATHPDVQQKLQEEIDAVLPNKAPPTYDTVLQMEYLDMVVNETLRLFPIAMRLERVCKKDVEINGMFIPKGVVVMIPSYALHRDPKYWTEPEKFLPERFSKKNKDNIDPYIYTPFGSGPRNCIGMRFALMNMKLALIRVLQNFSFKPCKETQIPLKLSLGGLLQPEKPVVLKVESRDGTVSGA
Chain of Cytochrome P450 2D6 (P10635 whole entry): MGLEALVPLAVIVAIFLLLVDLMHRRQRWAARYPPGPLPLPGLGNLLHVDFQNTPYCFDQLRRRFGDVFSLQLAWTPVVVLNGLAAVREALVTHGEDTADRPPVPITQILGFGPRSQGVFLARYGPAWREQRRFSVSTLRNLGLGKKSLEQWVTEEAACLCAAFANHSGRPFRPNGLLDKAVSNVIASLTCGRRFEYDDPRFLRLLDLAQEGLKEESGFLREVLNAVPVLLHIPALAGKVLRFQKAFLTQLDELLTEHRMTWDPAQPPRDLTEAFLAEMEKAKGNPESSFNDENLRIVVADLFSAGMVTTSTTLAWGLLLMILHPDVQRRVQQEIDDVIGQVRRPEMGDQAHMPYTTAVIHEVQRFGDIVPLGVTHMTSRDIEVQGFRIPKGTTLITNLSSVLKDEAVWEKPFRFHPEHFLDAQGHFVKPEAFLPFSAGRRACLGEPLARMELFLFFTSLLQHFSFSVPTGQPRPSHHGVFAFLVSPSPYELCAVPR
Chain of Cytochrome P450 2C19 (P33261 whole entry): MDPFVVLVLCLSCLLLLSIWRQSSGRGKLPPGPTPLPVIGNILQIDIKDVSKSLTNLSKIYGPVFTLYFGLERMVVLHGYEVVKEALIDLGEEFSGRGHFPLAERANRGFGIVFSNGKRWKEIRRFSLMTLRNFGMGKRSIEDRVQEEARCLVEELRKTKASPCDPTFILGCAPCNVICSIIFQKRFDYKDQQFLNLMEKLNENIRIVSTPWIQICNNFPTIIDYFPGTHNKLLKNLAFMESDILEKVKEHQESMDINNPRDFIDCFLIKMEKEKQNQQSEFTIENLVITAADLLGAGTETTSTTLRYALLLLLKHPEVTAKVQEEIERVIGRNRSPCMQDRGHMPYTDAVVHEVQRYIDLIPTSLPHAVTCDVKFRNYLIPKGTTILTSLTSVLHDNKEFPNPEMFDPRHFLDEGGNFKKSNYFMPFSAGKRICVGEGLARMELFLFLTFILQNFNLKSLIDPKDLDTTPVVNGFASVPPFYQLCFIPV
Chain of Cytochrome P450 2C9 (P11712 whole entry): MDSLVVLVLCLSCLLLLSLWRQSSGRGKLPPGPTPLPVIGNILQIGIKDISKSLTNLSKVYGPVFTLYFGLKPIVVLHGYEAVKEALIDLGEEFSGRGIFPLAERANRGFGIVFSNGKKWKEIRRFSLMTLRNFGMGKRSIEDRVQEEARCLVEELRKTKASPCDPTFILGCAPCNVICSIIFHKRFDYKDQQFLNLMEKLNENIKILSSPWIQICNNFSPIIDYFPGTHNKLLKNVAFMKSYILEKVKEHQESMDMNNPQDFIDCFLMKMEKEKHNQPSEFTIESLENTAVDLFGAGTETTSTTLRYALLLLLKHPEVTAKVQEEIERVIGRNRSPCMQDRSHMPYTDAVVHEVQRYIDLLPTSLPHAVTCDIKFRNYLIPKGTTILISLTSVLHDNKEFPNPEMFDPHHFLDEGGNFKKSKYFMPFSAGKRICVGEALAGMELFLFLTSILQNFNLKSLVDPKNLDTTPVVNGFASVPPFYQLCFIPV

CC(C)(C)c1ccc(CN(Cc2cccc3oc(C(=O)O)cc23)S(=O)(=O)c2cccnc2)cc1
Ki [1]: 15 nM

CC(C)(C)c1ccc(CN(Cc2ccc3cc(C(=O)O)oc3c2)S(=O)(=O)c2cccnc2)cc1
Ki [1]: 433 nM

O=C(O)CNc1cccc(CN(Cc2ccc(-n3cncn3)cc2)S(=O)(=O)c2cccnc2)n1
EC50 [2]: 43 nM

O=C(O)CNc1cccc(CN(Cc2ccc(-c3ccc(F)cc3)cc2)S(=O)(=O)c2cccnc2)n1
EC50 [2]: 35 nM

O=C(O)CNc1cccc(CN(Cc2ccc(C(F)(F)F)cc2)S(=O)(=O)c2cccnc2)n1
EC50 [2]: 119 nM

CC(C)(C)c1ccc(CN(Cc2cccc(NCCC(=O)O)n2)S(=O)(=O)c2cccnc2)cc1
EC50 [2]: 83 nM

CC(C)(C)c1ccc(CN(Cc2cccc(NCC(=O)O)n2)S(=O)(=O)c2cccc(Cl)c2)cc1
EC50 [2]: 620 nM

CC(C)C1(c2ccc(CN(Cc3cccc(NCC(=O)O)n3)S(=O)(=O)c3cccnc3)cc2)CC1
EC50 [2]: 18 nM

O=C(O)CNc1cccc(CN(Cc2ccc(C3CCCCC3)cc2)S(=O)(=O)c2cccnc2)n1
EC50 [2]: 29 nM

O=C(O)CNc1cccc(CN(Cc2ccc(-c3ccccn3)cc2)S(=O)(=O)c2cccnc2)n1
EC50 [2]: 1.6 nM

CC(C)(C)c1ccc(CN(Cc2cccc(NCC(=O)O)n2)S(=O)(=O)c2ccccc2Cl)cc1
EC50 [2]: > 1000 nM

O=C(O)CNc1cccc(CN(Cc2ccc(-c3ccnnc3)cc2)S(=O)(=O)c2cccnc2)n1
EC50 [2]: 307 nM

CC(C)(C)C1CCC(CN(Cc2cccc(NCC(=O)O)n2)S(=O)(=O)c2cccnc2)CC1 (stereo unspecified)
EC50 [2]: 649 nM

CN(CC(=O)O)c1cccc(CN(Cc2ccc(C(C)(C)C)cc2)S(=O)(=O)c2cccnc2)n1
EC50 [2]: 283 nM

CC(C)(C)c1ccc(CN(Cc2csc(NCC(=O)O)n2)S(=O)(=O)c2cccnc2)cc1
EC50 [2]: 360 nM

CC(C)(C)c1ccc(CN(Cc2ccc3ccn(CC(=O)O)c3c2)S(=O)(=O)c2cccnc2)cc1
EC50 [2]: > 1000 nM

O=C(O)CNc1cccc(CN(Cc2ccc(-c3ccc(Cl)cc3)cc2)S(=O)(=O)c2cccnc2)n1
EC50 [2]: 75 nM

O=C(O)CNc1cccc(CN(CCCCCc2ccccc2)S(=O)(=O)c2cccnc2)n1
EC50 [2]: 118 nM

COc1ccc(S(=O)(=O)N(Cc2ccc(C(C)(C)C)cc2)Cc2cccc(NCC(=O)O)n2)cc1
EC50 [2]: 19 nM

CC(C)(C)c1ccc(CN(Cc2cccc(NCC(=O)O)n2)S(C)(=O)=O)cc1
EC50 [2]: 91 nM

CC(C)(C)c1ccc(CN(Cc2cccc(NCC(=O)O)n2)S(=O)(=O)c2ccccc2F)cc1
EC50 [2]: 45 nM

CC(C)(C)c1cccc(CN(Cc2cccc(NCC(=O)O)n2)S(=O)(=O)c2cccnc2)c1
EC50 [2]: 109 nM

CC(C)(C)c1ccc(CN(Cc2ccnc(NCC(=O)O)c2)S(=O)(=O)c2cccnc2)cc1
EC50 [2]: > 1000 nM

CC(C)(C)c1ccc(CN(Cc2cc(NCC(=O)O)ccn2)S(=O)(=O)c2cccnc2)cc1
EC50 [2]: > 1000 nM

CCC1(c2ccc(CN(Cc3cccc(NCC(=O)O)n3)S(=O)(=O)c3cccnc3)cc2)CCC1
EC50 [2]: 13 nM

CCCCC[C@H](O)/C=C/[C@H]1[C@H](O)CC(=O)[C@@H]1C/C=C\CCCC(=O)O [DINOPROSTONE]
IC50 [3]: < 30 nM

CC(C)OC(=O)CNc1cccc(CN(Cc2ccc(-n3cccn3)cc2)S(=O)(=O)c2cccnc2)n1 [OMIDENEPAG ISOPROPYL]
IC50 [1]: 4180 nM
IC50 [3]: > 10000 nM
IC50 [4]: > 10000 nM
IC50 [5]: > 10000 nM
Papp at 5 h, 100 µM [6]: 28 ×10⁻⁶ cm/s
Activity (Cynomolgus monkey [7]): Dose-dependent effect
Activity (Cynomolgus monkey [8]): Active

O=C(O)CNc1cccc(CN(Cc2ccc(-n3cccn3)cc2)S(=O)(=O)c2cccnc2)n1 [OMIDENEPAG]
IC50 [1]: 10 nM
EC50 [2]: 1.1 nM
IC50 [3]: > 10000 nM
IC50 [4]: > 10000 nM
IC50 [5]: 5480 nM
Papp A→B at 10 µM [9]: 0.28 ×10⁻⁶ cm/s
Papp A→B at 10 µM [10]: 0.59 ×10⁻⁶ cm/s
Papp at 5 h, 100 µM [6]: 0.9 ×10⁻⁶ cm/s
Drug metabolism [11]: 57 pmol/min/mg
IC50 (Cytochrome P450 3A4 [12]): > 20000 nM
IC50 (Cytochrome P450 2D6): > 20000 nM
IC50 (Cytochrome P450 2C9): > 20000 nM
IC50 (Cytochrome P450 2C19): > 20000 nM
IC50 (Cytochrome P450 1A2 [13]): > 20000 nM
Activity (Cytochrome P450 3A4 [14]): Not Active
Activity (Cytochrome P450 1A2 [15]): Not Active
Ratio EC50 [16]: > 10
Activity (Cynomolgus monkey [17]): Active
